Measurements reported in ChEMBL document CHEMBL3098056, “Small molecule inhibitors of anthrax lethal factor toxin” (Bioorg Med Chem, 2014).

Tests used:
[1] = target: T1, Lethal factor (Bacillus anthracis, UniProt P15917); experiment: Non-competitive inhibition of Bacillus anthracis lethal factor assessed as MCA-KKVYPYPME[dnp]K amide cleavage after 30 mins by Eadie-Hofstee plot analysis
T1 sequence (P15917 whole entry): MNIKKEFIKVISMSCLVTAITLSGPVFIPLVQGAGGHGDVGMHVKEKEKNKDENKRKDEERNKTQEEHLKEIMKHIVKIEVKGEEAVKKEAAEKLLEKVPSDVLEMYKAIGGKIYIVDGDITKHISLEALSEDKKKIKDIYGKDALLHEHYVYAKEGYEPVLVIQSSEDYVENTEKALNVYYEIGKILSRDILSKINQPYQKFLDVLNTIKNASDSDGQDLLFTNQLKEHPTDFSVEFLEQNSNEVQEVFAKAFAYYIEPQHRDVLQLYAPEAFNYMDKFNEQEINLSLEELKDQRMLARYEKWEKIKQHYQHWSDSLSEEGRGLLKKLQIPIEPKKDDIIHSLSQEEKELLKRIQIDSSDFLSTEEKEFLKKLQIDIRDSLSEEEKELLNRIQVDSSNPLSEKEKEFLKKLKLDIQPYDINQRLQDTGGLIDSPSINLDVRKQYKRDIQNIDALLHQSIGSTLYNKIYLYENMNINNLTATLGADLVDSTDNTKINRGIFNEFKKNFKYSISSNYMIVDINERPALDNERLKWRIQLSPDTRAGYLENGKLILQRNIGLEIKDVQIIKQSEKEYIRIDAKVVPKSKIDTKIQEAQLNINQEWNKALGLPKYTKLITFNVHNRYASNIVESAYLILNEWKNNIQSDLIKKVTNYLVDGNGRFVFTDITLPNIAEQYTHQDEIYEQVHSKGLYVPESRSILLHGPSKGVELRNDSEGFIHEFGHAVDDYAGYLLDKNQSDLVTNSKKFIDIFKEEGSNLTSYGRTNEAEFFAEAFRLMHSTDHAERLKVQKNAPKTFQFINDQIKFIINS

[2] = target: T1, Lethal factor; experiment: Non-competitive inhibition of Bacillus anthracis lethal factor using 100 uM MCA-KKVYPYPME[dnp]K amide as substrate after 30 mins by Eadie-Hofstee plot analysis
[3] = target: T1, Lethal factor; experiment: Non-competitive inhibition of Bacillus anthracis lethal factor using 50 uM MCA-KKVYPYPME[dnp]K amide as substrate after 30 mins by Eadie-Hofstee plot analysis
[4] = target: T1, Lethal factor; experiment: Non-competitive inhibition of Bacillus anthracis lethal factor using 25 uM MCA-KKVYPYPME[dnp]K amide as substrate after 30 mins by Eadie-Hofstee plot analysis
[5] = target: T1, Lethal factor; experiment: Non-competitive inhibition of Bacillus anthracis lethal factor using 12.5 uM MCA-KKVYPYPME[dnp]K amide as substrate after 30 mins by Eadie-Hofstee plot analysis
[6] = target: T1, Lethal factor; experiment: Non-competitive inhibition of Bacillus anthracis lethal factor using 6.25 uM MCA-KKVYPYPME[dnp]K amide as substrate after 30 mins by Eadie-Hofstee plot analysis
[7] = target: Matrix metalloproteinase-9 (Homo sapiens, UniProt P14780); experiment: Inhibition of human MMP-9 after 60 mins by FRET assay
Outline: (§1)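 MMP-1 (38 nM) or MMP-9 (13 nM) with 50 fluorogenic substrate in 50 mM MOPS pH 6.0 and 0.05% NP-40, 37 °C for 60 min (linear range 90 min). Stopped with acetic acid (0.5% final); emission at 440 nm, excitation at 340 nm.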

[8] = target: T2, Interstitial collagenase (Homo sapiens, UniProt P03956); experiment: Inhibition of human MMP-1 after 60 mins by FRET assay; outline: as §1
T2 sequence (P03956 whole entry): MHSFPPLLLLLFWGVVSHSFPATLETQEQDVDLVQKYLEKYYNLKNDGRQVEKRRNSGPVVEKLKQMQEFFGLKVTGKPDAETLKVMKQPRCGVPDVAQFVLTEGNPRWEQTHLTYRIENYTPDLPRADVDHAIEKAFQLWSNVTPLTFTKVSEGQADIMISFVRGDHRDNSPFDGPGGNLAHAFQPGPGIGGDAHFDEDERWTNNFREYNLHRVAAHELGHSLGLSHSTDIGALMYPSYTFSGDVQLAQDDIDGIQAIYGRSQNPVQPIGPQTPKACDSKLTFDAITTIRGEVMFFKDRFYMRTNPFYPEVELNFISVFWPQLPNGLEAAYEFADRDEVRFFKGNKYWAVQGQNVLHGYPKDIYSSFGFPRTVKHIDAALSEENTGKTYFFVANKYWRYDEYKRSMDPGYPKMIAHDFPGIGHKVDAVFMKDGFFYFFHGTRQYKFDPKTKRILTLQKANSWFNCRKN

[9] = target: Botulinum neurotoxin type A (Clostridium botulinum, UniProt P0DPI0); experiment: Inhibition of Clostridium bolulinum BoNT/A assessed as cleavage of MOCAc-Lys-Lys-Val-Tyr-Pro-Tyr-Pro-Met-Glu-Lys(Dnp)-NH2 after 40 mins by FRET assay
Outline: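 BoNT/A light chain (2 nM) in a 96-well FRET format. Reactions were stopped with acetic acid to 0.5% and cleaved-substrate fluorescence read at 485 nm with excitation at 398 nm. The same format served for IC50 and mechanism kinetics.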

[10] = target: T1, Lethal factor; experiment: Non-competitive inhibition of Bacillus anthracis lethal factor using 3.12 uM MCA-KKVYPYPME[dnp]K amide as substrate after 30 mins by Eadie-Hofstee plot analysis
[11] = target: T1, Lethal factor; experiment: Inhibition of Bacillus anthracis lethal factor assessed as MCA-KKVYPYPME[dnp]K amide cleavage after 30 mins by fluorescence plate reader analysis
[12] = target: T1, Lethal factor
[13] = target: T1, Lethal factor; experiment: Inhibition of Bacillus anthracis lethal factor by fluorescence assay
Outline: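 FRET-based assay: LF cleaves a SNAP-derived fluorogenic peptide, and cleavage is read as a change in fluorescence.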

Sequence of Matrix metalloproteinase-9 (P14780 whole entry): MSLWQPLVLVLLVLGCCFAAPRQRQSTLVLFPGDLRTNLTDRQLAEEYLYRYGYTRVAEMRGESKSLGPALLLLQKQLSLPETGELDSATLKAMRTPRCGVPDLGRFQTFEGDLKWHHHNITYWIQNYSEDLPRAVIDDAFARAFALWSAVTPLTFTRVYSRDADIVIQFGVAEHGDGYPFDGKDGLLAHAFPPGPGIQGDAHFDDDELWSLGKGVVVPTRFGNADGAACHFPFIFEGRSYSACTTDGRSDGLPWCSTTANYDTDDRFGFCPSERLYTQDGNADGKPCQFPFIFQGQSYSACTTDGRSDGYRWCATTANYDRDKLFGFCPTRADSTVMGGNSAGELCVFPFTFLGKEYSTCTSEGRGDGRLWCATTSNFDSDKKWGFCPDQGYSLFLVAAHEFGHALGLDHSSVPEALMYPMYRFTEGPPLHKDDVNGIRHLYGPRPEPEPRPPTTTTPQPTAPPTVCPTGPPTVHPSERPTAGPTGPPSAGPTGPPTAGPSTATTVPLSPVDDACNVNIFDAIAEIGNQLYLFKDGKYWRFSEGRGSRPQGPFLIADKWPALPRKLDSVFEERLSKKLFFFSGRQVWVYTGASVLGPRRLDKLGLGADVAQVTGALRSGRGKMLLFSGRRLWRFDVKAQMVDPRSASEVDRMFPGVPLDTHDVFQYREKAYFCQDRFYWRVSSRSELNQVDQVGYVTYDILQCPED
Sequence of Botulinum neurotoxin type A (P0DPI0 2-448 limits assumed): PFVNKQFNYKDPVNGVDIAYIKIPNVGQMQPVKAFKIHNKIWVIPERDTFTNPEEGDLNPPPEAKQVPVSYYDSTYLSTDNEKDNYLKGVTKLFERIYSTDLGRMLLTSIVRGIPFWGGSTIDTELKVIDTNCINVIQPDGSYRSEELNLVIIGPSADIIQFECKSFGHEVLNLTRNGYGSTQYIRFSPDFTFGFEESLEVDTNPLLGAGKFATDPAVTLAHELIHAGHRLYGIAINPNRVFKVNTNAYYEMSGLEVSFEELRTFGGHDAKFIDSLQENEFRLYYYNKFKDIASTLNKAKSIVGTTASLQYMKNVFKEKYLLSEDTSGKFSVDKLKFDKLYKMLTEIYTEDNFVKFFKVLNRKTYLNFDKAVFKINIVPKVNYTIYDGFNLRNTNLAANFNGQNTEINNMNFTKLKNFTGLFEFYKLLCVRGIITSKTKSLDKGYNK

Row | SMILES | Ki [1] [µM] | IC50 [2] [µM] | IC50 [3] [µM] | IC50 [4] [µM] | IC50 [5] [µM] | IC50 [6] [µM] | IC50 [7] [µM] | IC50 [8] [µM] | IC50 [9] [µM] | Ki [10] [µM] | IC50 [11] [µM] | Ki [12] [µM] | Ki [13] [µM]
1 | COc1ccccc1CCC(=O)Nc1ccc2nc(C)cc(N)c2c1 | 2.88 | 1.22 | 1.1 | 0.952 | 0.841 | 0.729 | > 100 | > 100 | > 100 | 0.478 | 3 |  | 
2 | Cc1cc(N)c2cc(NC(=O)c3ccc(-c4ccc5ncccc5c4)cc3)ccc2n1 | 1.14 | 1.1 | 1.16 | 1.22 | 1.25 | 1.26 | 1.7 | > 100 | 38 | 1.26 | 1.6 |  | 
3 | Cc1cc(S(=O)(=O)N[C@@H](C(=O)NO)C2CCOCC2)ccc1F |  |  |  |  |  |  |  |  |  |  |  | 0.024 | 
4 | O=c1oc2c(O)c(O)ccc2c2c1CCC2 |  |  |  |  |  |  |  |  |  |  |  |  | 0.57
